These results are taken from ChEMBL document CHEMBL1153229, “The first synthetic agonists of FFA2: Discovery and SAR of phenylacetamides as allosteric modulators” (Bioorg Med Chem Lett, 2010).

The target in assay [1] is T1, Free fatty acid receptor 3 (Homo sapiens) (UniProt O14843).
T1 sequence (whole entry): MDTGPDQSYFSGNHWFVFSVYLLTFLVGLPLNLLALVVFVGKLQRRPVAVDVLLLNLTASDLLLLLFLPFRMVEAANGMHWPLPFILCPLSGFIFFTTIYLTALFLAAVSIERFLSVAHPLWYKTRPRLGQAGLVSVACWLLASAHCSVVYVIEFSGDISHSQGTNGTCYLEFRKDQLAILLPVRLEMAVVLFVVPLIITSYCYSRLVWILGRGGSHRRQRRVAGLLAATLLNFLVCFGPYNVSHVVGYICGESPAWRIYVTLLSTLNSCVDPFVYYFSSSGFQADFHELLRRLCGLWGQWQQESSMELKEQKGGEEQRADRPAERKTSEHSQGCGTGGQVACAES
Description: Agonist activity at FFA3 receptor up to 30 uM. The format is functional.

In assay [2] the target is Hydroxycarboxylic acid receptor 2 (Homo sapiens) (UniProt Q8TDS4). Put plainly: Agonist activity at GPR109A up to 30 uM. The class given is functional.
Sequence of Hydroxycarboxylic acid receptor 2 (Homo sapiens) (Q8TDS4 whole entry): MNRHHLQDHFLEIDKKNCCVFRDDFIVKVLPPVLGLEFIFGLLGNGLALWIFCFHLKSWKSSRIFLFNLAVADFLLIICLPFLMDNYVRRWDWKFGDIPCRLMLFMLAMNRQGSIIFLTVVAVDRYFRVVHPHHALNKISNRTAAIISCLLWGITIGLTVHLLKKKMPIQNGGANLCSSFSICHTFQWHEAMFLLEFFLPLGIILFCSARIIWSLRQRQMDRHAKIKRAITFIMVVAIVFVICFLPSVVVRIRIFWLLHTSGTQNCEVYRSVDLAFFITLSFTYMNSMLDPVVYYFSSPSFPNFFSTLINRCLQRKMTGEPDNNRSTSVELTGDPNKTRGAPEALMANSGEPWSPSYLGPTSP
The target in assay [3] is T2, Free fatty acid receptor 2 (Mus musculus) (UniProt Q8VCK6).
T2 sequence (whole entry): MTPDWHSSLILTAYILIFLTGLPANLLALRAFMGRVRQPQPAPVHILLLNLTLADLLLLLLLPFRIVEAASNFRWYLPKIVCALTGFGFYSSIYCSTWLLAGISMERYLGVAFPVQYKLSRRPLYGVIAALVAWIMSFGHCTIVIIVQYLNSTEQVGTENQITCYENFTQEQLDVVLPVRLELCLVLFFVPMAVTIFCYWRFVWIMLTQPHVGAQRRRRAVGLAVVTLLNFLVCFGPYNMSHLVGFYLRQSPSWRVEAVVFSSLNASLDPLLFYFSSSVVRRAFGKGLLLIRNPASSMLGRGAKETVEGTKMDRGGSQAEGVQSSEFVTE
Put plainly: Agonist activity at mouse FFA2 receptor expressed in CHO cells assessed as inhibition of forskolin-induced cAMP production. The format is functional, cell-based. The procedure, abridged: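 Suspended cells, 10,000 per well, in Hank's balanced salt solution with 25 mM HEPES and 0.01% (w/v) BSA. Stimulated with forskolin (5 μM final) plus serially diluted test ligands, room temperature for 30 min. Antibody and lysis reagents then added, followed by overnight dark incubation with detection solution. Luminescence read (RLU). Efficacy expressed relative to acetate. Means of four experiments.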

Activity calls are given as the source filed them. The calls are words filed in the database; no cut-off is given here.

As to `CC(C)[C@H](C(=O)Nc1ncc(F)s1)c1ccc(Cl)cc1`, the result in assay [1] and in assay [2] was inactive. For the same molecule, the Activity in assay [3] was found to be 0.7 µM.
